According to ChEMBL document CHEMBL4680135, “Design, synthesis and biological evaluation of indole-2-carboxylic acid derivatives as IDO1/TDO dual inhibitors” (Eur J Med Chem, 2020):
Calls of active or inactive are those of the source. No cut-off for these calls is given here.

Columns and labels:
[1] = Toxicity in C57BL/6 mouse xenografted with mouse B16F10 cells assessed as body weight loss at 50 to 100 mg/kg, po administered for 19 consecutive days; format: organism-based; conditions: in vivo, 456 h, dose 50-100 mg/kg, time 19 day
Summary of the method: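 B16F10 cells (1×10^6) implanted subcutaneously in C57BL/6 mice on day 0; daily oral treatment from day 1 with compound suspended in 0.5% CMC-Na, vehicle group receiving 0.5% CMC-Na. Body weight of treated mice compared against vehicle control group.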

T-lymphocyte = assay: Reversal of IDO1/TDO-mediated suppression of mouse T-lymphocyte proliferation assessed as increase in mytomycin C treated LLC cells stimulated T-cells proliferation at 10 uM incubated for 3 days by Cell Titer Glo luminescent cell viability assay; format: cell-based; conditions: time 3.0 day
Summary of the method: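 Responder T lymphocytes from BALB/c mouse splenocytes (1×10^5/well) in RPMI 1640 with 10% FBS co-cultured with 1×10^4 LLC stimulator cells pretreated with mitomycin C (final 25 µg/mL, 37 °C, 1 h, washed thrice), plus compound; 37 °C, 5% CO₂, 3 days. Proliferation by CellTiter-Glo luminescence; mean of three replicate wells with SEM.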

A 172 [2] = assay: Inhibition of IDO1/TDO in IFNgamma-stimulated human A172 cells assessed as reduction in kynurenine formation at 50 uM using L-tryptophan as substrate incubated for 48 hrs by microplate reader analysis relative to control; format: cell-based
Summary of the method: (§1)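 A172 cells seeded at 4×10^4/well, next day given compound in 10% serum medium with IFNγ (final 100 ng/mL) and Trp (final 1 mmol/L), 48 h. Supernatant treated with 30% (w/v) TCA, heated 65 °C 15 min, mixed with 2% p-dimethylaminobenzaldehyde in acetic acid; kynurenine pigment read at 490 nm.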

B16-F10 [3] = assay: Antitumor activity against mouse B16F10 cells xenografted in C57BL6 mouse assessed as tumor growth inhibition at 50 mg/kg, po administered for 19 consecutive days relative to control; format: functional; conditions: 456 h, time 19 day, read-out: TGI
Summary of the method: (§2)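 B16F10 melanoma cells harvested in saline; 1×10^6 cells injected subcutaneously into C57BL/6 mice on day 0. Mice randomized; daily oral dosing from day 1, compound in 0.5% CMC-Na, vehicle controls given 0.5% CMC-Na orally; cyclophosphamide 100 mg/kg i.p. as reference group.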

A 172 [4] = assay: Inhibition of IDO1/TDO in IFNgamma-stimulated human A172 cells assessed as reduction in kynurenine formation at 100 uM using L-tryptophan as substrate incubated for 48 hrs by microplate reader analysis relative to control; format: cell-based; summary of the method: as §1
[5] = molecular target: Tryptophan 2,3-dioxygenase (Homo sapiens, UniProt P48775); assay: Inhibition of recombinant human TDO assessed as reduction in kynurenine formation using L-tryptophan as substrate incubated for 45 mins by microplate reader assay
Summary of the method: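 Purified recombinant human TDO (0.05 μM) in 100 mM potassium phosphate pH 6.5 with 40 mM neutralized ascorbate, 200 μg/mL catalase, 20 μM methylene blue, L-Trp substrate and compound; 37 °C, 45 min. Stopped with 30% TCA, 65 °C 15 min, then 2% p-dimethylaminobenzaldehyde in acetic acid; absorbance 490 nm; IC50 by curve fitting.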

[6] = molecular target: Indoleamine 2,3-dioxygenase 1 (Homo sapiens, UniProt P14902); assay: Inhibition of recombinant human IDO1 assessed as reduction in kynurenine formation using L-tryptophan as substrate incubated for 45 mins by microplate reader assay
B16-F10 [7] = assay: Antitumor activity against mouse B16F10 cells xenografted in C57BL/6 mouse assessed as tumor growth inhibition at 100 mg/kg, po administered for 19 consecutive days relative to control; format: functional; conditions: 456 h, time 19 day, read-out: TGI; summary of the method: as §2

Chain of Indoleamine 2,3-dioxygenase 1 (P14902 whole entry): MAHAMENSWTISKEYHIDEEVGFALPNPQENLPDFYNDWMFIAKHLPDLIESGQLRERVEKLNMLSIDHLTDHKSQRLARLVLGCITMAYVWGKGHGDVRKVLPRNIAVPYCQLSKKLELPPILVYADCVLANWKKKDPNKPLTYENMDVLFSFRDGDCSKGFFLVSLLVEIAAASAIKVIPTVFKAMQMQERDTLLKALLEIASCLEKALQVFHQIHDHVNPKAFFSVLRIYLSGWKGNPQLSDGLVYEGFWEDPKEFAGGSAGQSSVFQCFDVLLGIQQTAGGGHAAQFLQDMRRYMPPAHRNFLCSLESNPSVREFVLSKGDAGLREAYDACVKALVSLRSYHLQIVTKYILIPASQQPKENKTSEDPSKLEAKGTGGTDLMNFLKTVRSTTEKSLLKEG
Chain of Tryptophan 2,3-dioxygenase (P48775 whole entry): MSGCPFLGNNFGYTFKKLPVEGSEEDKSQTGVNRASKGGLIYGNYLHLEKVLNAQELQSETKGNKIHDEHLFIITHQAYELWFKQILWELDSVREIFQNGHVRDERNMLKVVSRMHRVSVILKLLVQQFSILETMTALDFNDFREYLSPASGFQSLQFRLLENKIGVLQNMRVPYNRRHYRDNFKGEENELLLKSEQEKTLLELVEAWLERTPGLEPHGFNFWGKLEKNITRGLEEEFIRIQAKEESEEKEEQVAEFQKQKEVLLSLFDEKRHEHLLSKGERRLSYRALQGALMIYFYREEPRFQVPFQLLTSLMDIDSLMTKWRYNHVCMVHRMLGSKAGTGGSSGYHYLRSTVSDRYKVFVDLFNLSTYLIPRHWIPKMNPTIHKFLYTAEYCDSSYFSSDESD

Compound: COc1cc(Nc2cc(NC(C)=O)cc3[nH]c(C(=O)O)cc23)cc(OC)c1OC
- Activity [1]: Non-Toxic
- Activity (T-lymphocyte): Active
- inhibition (A 172 [2]): 55.9%
- inhibition in vivo at 50 mg/kg (B16-F10 [3]): 43.2%
- inhibition (A 172 [4]): 77.7%
- IC50 [5]: 7.12 µM
- IC50 [6]: 3.18 µM
- inhibition in vivo at 100 mg/kg (B16-F10 [7]): 44.7%
